Activity calls are given as the source filed them. No cut-off for these calls is given here.
Tests used:
PANC-08-13 = experiment: Antiproliferative activity against human PANC-08-13 cells assessed as inhibition of cell proliferation incubated for 3 days by CellTiter-Glo Luminescent Cell Viability Assay; assay type: functional, cell-based; details: PANC-08-13, 72 h
Summary of the method: (§1)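 Cells of each line were plated in 384-well plates on day 1 and exposed to compound from day 2 for 3 days. On day 5 all medium was aspirated. Viable cell number was read by CellTiter-Glo luminescence, which quantifies cellular ATP.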

[1] = Antiproliferative activity against human PaTu 8988s cells assessed as inhibition of cell proliferation incubated for 3 days by CellTiter-Glo Luminescent Cell Viability Assay; assay type: functional, cell-based; details: 72 h; summary of the method: as §1
NCI-H2347 = experiment: Antiproliferative activity against human NCI-H2347 cells assessed as inhibition of cell proliferation incubated for 3 days by CellTiter-Glo Luminescent Cell Viability Assay; assay type: functional, cell-based; details: NCI-H2347, 72 h; summary of the method: as §1
HCC1954 = experiment: Antiproliferative activity against human HCC1954 cells assessed as inhibition of cell proliferation incubated for 3 days by CellTiter-Glo Luminescent Cell Viability Assay; assay type: functional, cell-based; details: HCC1954, 72 h
Summary of the method: (§2)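 Cancer cell lines seeded in 384-well plates on day 1; compound added on day 2 and left for 3 days. On day 5 all medium was aspirated, and viable cells were quantified by CellTiter-Glo luminescence, which measures cellular ATP. Dose-dependent effects on proliferation were determined.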

HCT-116 [2] = experiment: Antiproliferative activity against human HCT-116 cells assessed as inhibition of cell proliferation incubated for 3 days by CellTiter-Glo Luminescent Cell Viability Assay; assay type: functional, cell-based; details: HCT-116, 72 h; summary of the method: as §2
HCT-116 [3] = experiment: Antitumor activity against human HCT-116 cells xenografted in nude mouse assessed as reduction in MEK1 phosphorylation at S221 residue at 15 to 150 mg/kg/day administered via pump for 18 hrs by Reverse-Phase protein array analysis; assay type: functional, organism-based; details: dose 15-150 mg/kg/day
LS174T = experiment: Antiproliferative activity against human LS174T cells assessed as inhibition of cell proliferation incubated for 3 days by CellTiter-Glo Luminescent Cell Viability Assay; assay type: functional, cell-based; details: 72 h; summary of the method: as §2
HCT-116 [4] = experiment: Induction of cell cycle arrest in human HCT-116 cells assessed as accumulation of cells at S phase at 100 nM measured after 48 hrs by fluorescence activated cell sorter analysis (reference value: 26.15%); assay type: functional
NCI-H1838 = experiment: Inhibition of anchorage independent cell growth in human NCI-H1838 cells incubated for 6 days by Alamar blue reagent based fluorescence plate reader analysis; assay type: functional; details: NCI-H1838, 144 h
NCI-H716 = experiment: Antiproliferative activity against human NCI-H716 cells assessed as inhibition of cell proliferation incubated for 3 days by CellTiter-Glo Luminescent Cell Viability Assay; assay type: functional, cell-based; details: NCI-H716, 72 h; summary of the method: as §1
HCT-116 [5] = experiment: Antitumor activity against human HCT-116 cells xenografted in nude mouse assessed as inhibition of [3H]FLT uptake at 25 mg/kg, po administered once a day for 6 day and measured after 2 hrs post [3H]FLT administration by scintillation counter analysis relative to control; assay type: functional; details: HCT-116, 144 h
Summary of the method: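 HCT116 xenograft mice (tumors 300–350 mm3, n = 5 per group) received oral vehicle or compound, with harvests on days 2, 3 and 6. Isoflurane-anesthetized mice were given [3H]FLT (15 nCi/g, i.p.) 2 h before killing. Tumor and liver were weighed, solubilized and scintillation-counted. SUV = C/(ID/W), and uptake is reported as the tumor-to-liver SUV ratio.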

NCI-H1573 = experiment: Antiproliferative activity against human NCI-H1573 cells assessed as inhibition of cell proliferation incubated for 3 days by CellTiter-Glo Luminescent Cell Viability Assay; assay type: functional, cell-based; details: NCI-H1573, 72 h; summary of the method: as §2
HCC1419 = experiment: Antiproliferative activity against human HCC1419 cells assessed as inhibition of cell proliferation incubated for 3 days by CellTiter-Glo Luminescent Cell Viability Assay; assay type: functional, cell-based; details: HCC1419, 72 h; summary of the method: as §2
HT-29 = experiment: Antiproliferative activity against human HT-29 cells assessed as inhibition of cell proliferation incubated for 3 days by CellTiter-Glo Luminescent Cell Viability Assay; assay type: functional, cell-based; details: HT-29, 72 h; summary of the method: as §2
[6] = Inhibition of YFP/YFP variant coding sequence fused p53/Pin1 (unknown origin) expressed in HEK293 cells incubated for 8 to 24 hrs by fluorescence based analysis; assay type: cell-based, Homo sapiens
[7] = Cytotoxicity against primary hepatocyte (unknown origin) assessed as inhibition of cell proliferation incubated for 3 days by CellTiter-Glo Luminescent Cell Viability Assay; assay type: toxicity, cell-based; details: primary hepatocytes
HCT-116 [8] = experiment: Induction of cell cycle arrest in human HCT-116 cells assessed as accumulation of cells at G2/M phase at 100 nM measured after 48 hrs by fluorescence activated cell sorter analysis (reference value: 19.78%); assay type: functional
NCI-H520 = experiment: Inhibition of anchorage independent cell growth in human NCI-H520 cells incubated for 6 days by Alamar blue reagent based fluorescence plate reader analysis; assay type: functional; details: NCI-H520, 144 h
[9] = biological target: Serine/threonine-protein kinase Chk2 (Homo sapiens, UniProt O96017); experiment: Inhibition of human CHK2 in presence of ATP
GTL 16 cell line = experiment: Antitumor activity against human GTL-16 cell line xenografted in nude mouse assessed as tumor growth inhibition at 20 mg/kg, po administered once daily for 9 to 18 days relative to control; assay type: functional; details: time 9-18 day, read-out: TGI
Summary of the method: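 Tumor cells were implanted s.c. into the right flank of female nu/nu nude mice aged 6–8 weeks. Animals were randomized into treatment groups once tumors were established (example: day 8 postimplant, about 170 mm3, animals >22 g). Compound in 0.5% methylcellulose was given by oral gavage. Tumors were measured with calipers two to three times per week.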

[10] = Drug concentration in nude mouse plasma xenografted with human HCT-116 cells at 0.12 mg/kg administered via pump for 9 days by LC-MS/MS analysis; assay type: ADME, organism-based; details: time 9 day
[11] = biological target: Tyrosine-protein kinase Yes (Homo sapiens, UniProt P07947); experiment: Inhibition of human YES1 in presence of ATP relative to control; details: concentration not given here
NCI-H1666 = experiment: Antiproliferative activity against human NCI-H1666 cells assessed as inhibition of cell proliferation incubated for 3 days by CellTiter-Glo Luminescent Cell Viability Assay; assay type: functional, cell-based; details: NCI-H1666, 72 h; summary of the method: as §1
HPAC = experiment: Antiproliferative activity against human HPAC cells assessed as inhibition of cell proliferation incubated for 3 days by CellTiter-Glo Luminescent Cell Viability Assay; assay type: functional, cell-based; details: 72 h; summary of the method: as §2
HCC1187 = experiment: Antiproliferative activity against human HCC1187 cells assessed as inhibition of cell proliferation incubated for 3 days by CellTiter-Glo Luminescent Cell Viability Assay; assay type: functional, cell-based; details: HCC1187, 72 h; summary of the method: as §2
NCI-H226 = experiment: Antiproliferative activity against human NCI-H226 cells assessed as inhibition of cell proliferation incubated for 3 days by CellTiter-Glo Luminescent Cell Viability Assay; assay type: functional, cell-based; details: NCI-H226, 72 h; summary of the method: as §1
NCI-H1975 = experiment: Antiproliferative activity against human NCI-H1975 cells assessed as inhibition of cell proliferation incubated for 3 days by CellTiter-Glo Luminescent Cell Viability Assay; assay type: functional, cell-based; details: NCI-H1975, 72 h
Summary of the method: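 Cancer cell lines seeded in 384-well plates on day 1; compound added on day 2 and incubated 3 days. On day 5 media aspirated and viable cells quantified by ATP content using CellTiter-Glo luminescence; dose-dependent proliferation effects determined.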

Tyrosine-protein kinase Yes, sequence (P07947 2-543 limits assumed): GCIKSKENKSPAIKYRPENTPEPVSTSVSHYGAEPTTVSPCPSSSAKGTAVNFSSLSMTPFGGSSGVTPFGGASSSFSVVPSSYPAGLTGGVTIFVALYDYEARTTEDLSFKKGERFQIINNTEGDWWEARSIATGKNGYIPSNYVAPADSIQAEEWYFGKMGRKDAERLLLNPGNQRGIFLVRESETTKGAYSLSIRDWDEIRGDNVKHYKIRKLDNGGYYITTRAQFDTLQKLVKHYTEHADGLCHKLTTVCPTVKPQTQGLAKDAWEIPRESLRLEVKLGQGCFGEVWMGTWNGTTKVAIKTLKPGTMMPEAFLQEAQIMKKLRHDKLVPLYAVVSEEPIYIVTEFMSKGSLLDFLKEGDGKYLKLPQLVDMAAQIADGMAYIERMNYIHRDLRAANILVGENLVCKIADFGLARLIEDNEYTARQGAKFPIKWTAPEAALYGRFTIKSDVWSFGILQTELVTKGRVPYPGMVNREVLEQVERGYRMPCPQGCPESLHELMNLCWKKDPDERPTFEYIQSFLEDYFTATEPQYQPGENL
Serine/threonine-protein kinase Chk2, sequence (O96017 whole entry): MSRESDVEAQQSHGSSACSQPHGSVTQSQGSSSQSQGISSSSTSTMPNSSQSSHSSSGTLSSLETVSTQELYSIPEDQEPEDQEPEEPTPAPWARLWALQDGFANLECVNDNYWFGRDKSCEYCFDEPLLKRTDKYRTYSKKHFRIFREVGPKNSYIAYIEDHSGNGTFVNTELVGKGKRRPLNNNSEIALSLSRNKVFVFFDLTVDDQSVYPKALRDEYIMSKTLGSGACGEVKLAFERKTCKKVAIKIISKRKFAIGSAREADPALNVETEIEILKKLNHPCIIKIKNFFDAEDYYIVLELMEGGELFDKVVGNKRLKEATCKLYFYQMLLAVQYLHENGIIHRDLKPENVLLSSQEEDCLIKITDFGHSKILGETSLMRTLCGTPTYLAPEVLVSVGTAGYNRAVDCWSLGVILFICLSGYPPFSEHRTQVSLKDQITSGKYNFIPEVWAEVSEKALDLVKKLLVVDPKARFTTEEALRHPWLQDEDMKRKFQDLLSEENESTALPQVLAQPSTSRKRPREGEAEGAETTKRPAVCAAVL

Cc1nc(Nc2n[nH]c3c2CN(C(=O)N[C@H](CN(C)C)c2ccccc2)C3(C)C)c2sccc2n1 [PF-03758309]
IC50 (PANC-08-13): 12 nM | IC50 [1]: 738 nM | IC50 (NCI-H2347): 2 nM | IC50 (HCC1954): 0.33 nM | IC50 (HCT-116 [2]): 2.4 nM | Activity (HCT-116 [3]): Active | IC50 (LS174T): 7.2 nM | Activity (HCT-116 [4]): 14.37% | IC50 (NCI-H1838): 9.59 nM | IC50 (NCI-H716): 11 nM | inhibition in vivo at 25 mg/kg (HCT-116 [5]): 43.1% | IC50 (NCI-H1573): 22 nM | IC50 (HCC1419): 0.79 nM | IC50 (HT-29): 4.3 nM | IC50 [6]: 5.7 nM | IC50 at 3 days [7]: > 1000 nM | Activity (HCT-116 [8]): 23.08% | IC50 (NCI-H520): 1.13 nM | IC50 [9]: 13 nM | inhibition in vivo at 20 mg/kg (GTL 16 cell line): 28% | concentration at 216 h [10]: 0.56 ng/mL | inhibition [11]: 92% | IC50 (NCI-H1666): 3.8 nM | IC50 (HPAC): 265 nM | IC50 (HCC1187): 0.24 nM | IC50 (NCI-H226): 9.3 nM | IC50 (NCI-H1975): 17 nM
